In the library only some 1.4% were active in any assay of this set; here they are far more common.
DDE Tn6 FP inh = inhibitors of Tn6 peptide binding to fibrin DD(E), primary screen, biochemical, fluorescence polarization, human fibrin, Tn6 probe; Fibrinogen beta chain (Homo sapiens), P02675; Fibrin DD(E) TRITC-Tn6 fluorescence polarization displacement; inhibition, % at 8.3 µM; 370,000 tested, 0.21% active; AID 720509, 2013;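 active = inhibition above a per-campaign cutoff: mean of compounds within control limits plus 3 SD, cut at about 15% in these data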;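 also: 0% = median of all compound wells on the plate and 100% = blocking peptide control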
Target sequence (P02675 whole entry, looked up): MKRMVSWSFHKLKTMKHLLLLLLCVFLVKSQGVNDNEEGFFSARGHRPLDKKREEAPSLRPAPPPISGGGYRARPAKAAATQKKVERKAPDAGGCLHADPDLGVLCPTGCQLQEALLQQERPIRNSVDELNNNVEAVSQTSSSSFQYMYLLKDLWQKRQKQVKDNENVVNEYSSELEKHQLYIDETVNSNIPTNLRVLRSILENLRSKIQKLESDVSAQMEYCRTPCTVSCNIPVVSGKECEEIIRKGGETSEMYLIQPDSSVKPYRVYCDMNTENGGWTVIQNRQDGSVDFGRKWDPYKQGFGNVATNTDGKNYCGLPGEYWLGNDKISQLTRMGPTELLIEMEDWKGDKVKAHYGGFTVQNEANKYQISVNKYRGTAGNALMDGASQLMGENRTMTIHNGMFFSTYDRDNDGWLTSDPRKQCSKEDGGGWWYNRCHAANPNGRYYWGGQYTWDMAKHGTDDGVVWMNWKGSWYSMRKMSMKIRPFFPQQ
CAL PDZ FP-1 = CAL PDZ peptide-binding inhibitors, primary screen, biochemical, fluorescence polarization, Cer-tagged CAL PDZ, HTS. purified CAL PDZ, TMR-peptide fluorescence polarization, 1 h. inhibition, % at 20 µM. 330,000 tested, 0.02% active;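 active = highest replicate inhibition of at least 40%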;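 also: plate controls were DMSO neutral control wells for no effect and unlabeled competitor peptide control wells for full effect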
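material = purified tagged CAL PDZ domain construct (CerCALP) | buffer or medium = sodium phosphate/NaCl buffer pH 7.4 with TCEP, IgG, Thesit | reagent = TMR-labelled reporter peptide T*-PRC34 bound in PDZ groove | incubation = 1 h room-temperature incubation prior to read | measured by = fluorescence polarization (mP) | evaluation = percent inhibition from loss of millipolarization | control set = unlabelled peptide and DMSO controls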
DDE Tn7 FP inh = inhibitors of Tn7 peptide binding to fibrin DD(E), primary screen, biochemical, fluorescence polarization, human fibrin, Tn7 probe; Fibrinogen beta chain (Homo sapiens), P02675; FP displacement of FITC-Tn7 peptide from fibrin DD(E); 0% = median of compound wells per plate; inhibition, % at 8.3 µM; 370,000 tested, 0.13% active;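 active = inhibition above the mean of compounds falling within the control limits plus 3 SD of them, cut at about 14% in these data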;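 also: 0% = plate median of compound wells and 100% = 10 µM Aha-Tn7 peptide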
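Measure: % inhibition scaled between sample-field median and high-control FP; Test system: human fibrin DD(E); Quantity: 2 µM final DD(E) protein; Doses: one dose, 8.3 µM nominal; Schedule: compound with protein 10 min, then 3 h after probe, room temperature; Detection: fluorescence polarization; Medium: Tris buffer with calcium and detergent, pH 7.8.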
CAL PDZ FP-2 = untagged CAL PDZ binding inhibitors, primary screen, biochemical, fluorescence polarization, HTS. Golgi-associated PDZ and coiled-coil motif-containing protein (Homo sapiens), Q9HD26. purified CAL PDZ, TMR-peptide fluorescence polarization, 1 h. inhibition, % at 24.9 µM. 300,000 tested, 0.92% active. AID 602252, 2012;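 active = mean inhibition of at least 30% with at least half of replicates also reaching 30%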;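 also: 0% = DMSO neutral control and 100% = excess unlabeled competitor peptide PRC23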
Arr AP2 block = inhibitors of beta-arrestin/AP2 binding, primary screen, biochemical, GPCR trafficking, flow cytometry. FITC-arrestin peptide / GST-AP2 beads; AP2 beta2 appendage carries R879A mutation. inhibition, % at 10 µM. 340,000 tested, 0.31% active. AID 504490, 2011;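 active = inhibition above a set limit, near 3 SD of compounds lacking own fluorescence, cut at about 54% in these data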;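 also: plate controls were DMSO wells for no effect and 5 µM unlabelled arrestin peptide for full effect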
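test system = AP2 appendage R879A on GSH beads | buffer or medium = PBS plus Tween 20 (0.05%) and BSA (0.1%) | incubation = 12 min plus 1 h, RT | detection = bead flow cytometry, FITC channel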
Arr AP2 CP1 = inhibitors of arrestin peptide binding to AP2, confirmation, biochemical, cherry pick 1, flow cytometry beads | shares compounds with Arr AP2 block | GST-AP2 beads, FITC arrestin peptide binding; GST-fused beta2-adaptin appendage, R879A mutant | inhibition, % at 10 µM | 1,300 tested, 2% active | AID 504908, 2011;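 active = inhibition above a set limit, roughly 3 SD of non-fluorescent compound noise, cut at about 38% in these data; inactive = inhibition at or below that limit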;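 also: loss of bead fluorescence from 50 nM FITC arrestin peptide bound to appendage; 0% = negative control wells and 100% = excess unlabelled arrestin peptide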
GST-FITC bead = GST-fluorescein capture on glutathione beads, confirmation, artefact control for arrestin-AP2 inhibitor project, biochemical, cherry pick 1, flow cytometry; shares compounds with Arr AP2 block; GST-fluorescein binding to GSH beads, fluorescence, counter-screen; inhibition, % at 10 µM; 1,300 tested, 2% active;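 active = inhibition above 50%, about 3 SD of the inhibition seen with non-fluorescent compounds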;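 also: fluorescein maleimide labelled GST captured on 4 micron glutathione beads; higher means more loss of bead fluorescence from quenching or blocked binding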
* marks the source's active call; other numbers are inactive results; nt = no result shown.

SMILES | DDE Tn6 FP inh | CAL PDZ FP-1 | DDE Tn7 FP inh | CAL PDZ FP-2 | Arr AP2 block | Arr AP2 CP1 | GST-FITC bead
COC(=O)[C@]12CCCCC=C1N(Cc1ccc(OC)cc1)C(=O)[C@@H]2CC(=O)NCc1cccs1 | 3 | nt | 2 | nt | nt | nt | nt
CN1C(=O)C[C@@](C#N)(C(=O)NCc2ccccc2)[C@H]1c1ccccc1 | 12 | nt | 9 | nt | nt | nt | nt
Cc1ccc(NC(=O)Cn2c(O)c(N=NS(=O)(=O)c3ccc(C)cc3)c3ccccc32)cc1 | -9 | -1 | 0 | 16 | 1 | nt | nt
CC(/C=N/NC(=O)c1nnn(-c2nonc2N)c1CN(C)C)=C\c1ccco1 | -6 | -2 | 11 | nt | -3 | nt | nt
CCC(C)(C(=O)NC1CCCCC1)N(C(=O)CNC(C)=O)c1c(C)n(C)n(-c2ccccc2)c1=O (stereo not given) | -9 | -2 | 1 | 2 | -3 | nt | nt
C[C@@H](C(=O)Nc1ccc2c(c1)OCCO2)n1c(=O)[nH]c2ccccc2c1=O | 6 | -2 | 6 | -4 | -9 | 6 | -1
CN(C(=O)c1cccc(NC(=O)Cc2ccc(NC(=O)C3CCCN(C(=O)c4ccccc4)C3)cc2)c1)C1CC1 (stereo not given) | 1 | nt | 3 | nt | nt | nt | nt
COc1cc2c(cc1NC(=O)COc1ccc3ccccc3c1)oc1ccccc12 | -1 | -2 | 0 | 1 | -2 | nt | nt
Cc1ccc(CN(C(=O)c2ccccc2C)C2CCS(=O)(=O)C2)o1 (stereo not given) | -13 | 0 | 2 | -2 | 56* | 3 | 7
CCOc1ccccc1NC(=O)Cn1c(=O)c2ccccc2n(CC)c1=O | -1 | -2 | 5 | nt | 5 | 7 | -6
Cc1nc(C)c(C(=O)O)c(-c2cccs2)c1C(=O)O | 2 | 0 | -4 | nt | 74* | -8 | -3
COc1cccc(NC(=O)Cc2ccccc2)c1 | -2 | -2 | 2 | -2 | 1 | nt | nt
CCCNc1nc(NCC)nc(OC)n1 | 14 | -1 | 3 | -5 | 64* | 13 | -6
CCN(CC)c1ccc2cc(C(N)=O)c(=N)oc2c1 | 5 | 0 | -1 | 6 | 16 | nt | nt
C[C@H]1COc2cc(Br)ccc2S(=O)(=O)N1Cc1cn(Cc2ccc(Cl)cc2)nn1 | 0 | nt | -5 | nt | nt | nt | nt
CC(=O)c1c(C)[nH]c(C(=O)OCC(=O)c2c(N)n(CC(C)C)c(=O)n(C)c2=O)c1C | -3 | -1 | -9 | nt | 0 | 5 | 5
O=Cc1ccc(OC(=O)/C=C/c2ccccc2)cc1 | 2 | 0 | 0 | 79* | 1 | nt | nt
Cc1ccc(/C(COc2ccccc2O)=N\O)cc1 | -2 | -3 | -6 | -2 | 57* | 8 | 0
CCc1ccc(C(CNC(=O)c2ccc3c(=O)n(-c4ccccc4F)c(=S)[nH]c3c2)N(C)C)cc1 (stereo not given) | -3 | -7 | 1 | -2 | 58* | -15 | 0
CCCn1c(SCC(=O)Nc2ccc(Cl)cc2F)nc(O)cc1=O | 8 | 0 | 12 | -9 | -6 | nt | nt
Cn1nnnc1NCc1ccc(Cl)cc1 | -2 | -2 | 1 | 2 | 57* | -1 | -10
